In ChEMBL document CHEMBL4715824, “Chemical Proteomic Characterization of a Covalent KRASG12C Inhibitor” (ACS Med Chem Lett, 2018):

Columns and labels:
[1] = molecular target: Fatty acid-binding protein 5 (Homo sapiens) (UniProt Q01469); assay: (§1) Covalent binding affinity to FABP5 at Cys67 residue in human NCI-H358 cells assessed as log2 H/L ratio at 10 uM pretreated for 3 hrs followed by N-(((6S,7R)-7-(4-chloro-3-fluorophenyl)-1,4-oxazepan-6-yl)methyl)-2-hydroxyacetamide treatment for 3 hrs by competitive TMT click chemistry pull-down experiment based LC-MS/MS analysis; assay type: cell-based; details: time 6.0 hrs
Procedure, shortened: (§2)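 H358 cells were pretreated with DMSO (n = 3) or 10 μM compound for 3 h, then 2 μM alkyne probe was added for another 3 h. Cells were lysed, clicked onto azide-agarose resin, digested, TMT-labelled and pooled. The pool was fractionated by high-pH HPLC and each fraction run twice by 60 min low-pH nano LC-MS/MS. Readout was log2 compound/DMSO normalized reporter intensity, with a least-squares means test and FDR adjustment.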

[2] = molecular target: T1, Heme oxygenase 2 (Homo sapiens) (UniProt P30519); assay: as §1, with “HMOX2” for “FABP5”, “Cys282” for “Cys67”; assay type: cell-based; details: time 6.0 hrs; procedure, shortened: as §2
T1 sequence (whole entry): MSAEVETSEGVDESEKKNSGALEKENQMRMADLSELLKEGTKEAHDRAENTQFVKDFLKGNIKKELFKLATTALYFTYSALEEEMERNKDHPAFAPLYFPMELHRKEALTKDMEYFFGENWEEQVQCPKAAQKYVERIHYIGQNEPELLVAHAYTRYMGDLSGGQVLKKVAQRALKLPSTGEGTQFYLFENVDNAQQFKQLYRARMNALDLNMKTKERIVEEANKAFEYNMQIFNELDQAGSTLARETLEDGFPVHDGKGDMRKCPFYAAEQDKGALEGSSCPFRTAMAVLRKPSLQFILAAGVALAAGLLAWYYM

[3] = molecular target: T2, Synaptic vesicle membrane protein VAT-1 homolog (Homo sapiens, UniProt Q99536); assay: (§3) Covalent binding affinity to VAT1 at Cys residue in human NCI-H358 cells assessed as reduction of log2 H/L ratio for tryptic peptide […] incubated for 4 hrs followed by cell lysis and subsequently labelled with light thiol probe N-((S)-18-iodo-11-isopropyl-10,13,17-trioxo-3,6-dioxa-9,12,16-triazaoctadecyl)-6-((4R,5S)-5-methyl-2-oxoimidazolidin-4-yl)hexanamide and heavy thiol probe 4 for 1 hr under dark conditions followed by tryptic digestion for overnight and measured by discovery ABPP based nano LC-MS/MS analysis
T2 sequence (Q99536 whole entry): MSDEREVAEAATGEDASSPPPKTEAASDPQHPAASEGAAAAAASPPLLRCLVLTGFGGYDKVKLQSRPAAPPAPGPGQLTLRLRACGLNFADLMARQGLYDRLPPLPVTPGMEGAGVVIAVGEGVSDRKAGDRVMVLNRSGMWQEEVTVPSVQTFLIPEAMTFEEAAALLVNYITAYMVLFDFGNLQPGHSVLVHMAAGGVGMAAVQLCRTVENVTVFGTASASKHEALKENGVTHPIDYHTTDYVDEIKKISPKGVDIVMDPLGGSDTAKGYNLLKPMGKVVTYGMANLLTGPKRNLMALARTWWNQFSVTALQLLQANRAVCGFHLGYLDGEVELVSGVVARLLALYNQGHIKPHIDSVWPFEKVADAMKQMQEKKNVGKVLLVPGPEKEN
Procedure, shortened: (§4)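 H358 cells were treated 4 h with DMSO, 0.08, 0.4, 2 or 10 μM, each paired with DMSO control cells, in biological duplicate. After lysis and denaturation, treated lysate took heavy thiol probe and control lysate took light probe. Lysates were combined equally, and probe-labelled tryptic peptides were streptavidin-enriched. Peptides were run twice by 180 min data-dependent nano LC-MS/MS. Hits needed log2 H/L below −0.776 (3σ) plus a dose-dependent decrease.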

[4] = molecular target: T3, Reticulon-4 (Homo sapiens) (UniProt Q9NQC3); assay: as §1, with “RTN4” for “FABP5”, “Cys1101” for “Cys67”; assay type: cell-based; details: time 6.0 hrs; procedure, shortened: as §2
T3 sequence (whole entry): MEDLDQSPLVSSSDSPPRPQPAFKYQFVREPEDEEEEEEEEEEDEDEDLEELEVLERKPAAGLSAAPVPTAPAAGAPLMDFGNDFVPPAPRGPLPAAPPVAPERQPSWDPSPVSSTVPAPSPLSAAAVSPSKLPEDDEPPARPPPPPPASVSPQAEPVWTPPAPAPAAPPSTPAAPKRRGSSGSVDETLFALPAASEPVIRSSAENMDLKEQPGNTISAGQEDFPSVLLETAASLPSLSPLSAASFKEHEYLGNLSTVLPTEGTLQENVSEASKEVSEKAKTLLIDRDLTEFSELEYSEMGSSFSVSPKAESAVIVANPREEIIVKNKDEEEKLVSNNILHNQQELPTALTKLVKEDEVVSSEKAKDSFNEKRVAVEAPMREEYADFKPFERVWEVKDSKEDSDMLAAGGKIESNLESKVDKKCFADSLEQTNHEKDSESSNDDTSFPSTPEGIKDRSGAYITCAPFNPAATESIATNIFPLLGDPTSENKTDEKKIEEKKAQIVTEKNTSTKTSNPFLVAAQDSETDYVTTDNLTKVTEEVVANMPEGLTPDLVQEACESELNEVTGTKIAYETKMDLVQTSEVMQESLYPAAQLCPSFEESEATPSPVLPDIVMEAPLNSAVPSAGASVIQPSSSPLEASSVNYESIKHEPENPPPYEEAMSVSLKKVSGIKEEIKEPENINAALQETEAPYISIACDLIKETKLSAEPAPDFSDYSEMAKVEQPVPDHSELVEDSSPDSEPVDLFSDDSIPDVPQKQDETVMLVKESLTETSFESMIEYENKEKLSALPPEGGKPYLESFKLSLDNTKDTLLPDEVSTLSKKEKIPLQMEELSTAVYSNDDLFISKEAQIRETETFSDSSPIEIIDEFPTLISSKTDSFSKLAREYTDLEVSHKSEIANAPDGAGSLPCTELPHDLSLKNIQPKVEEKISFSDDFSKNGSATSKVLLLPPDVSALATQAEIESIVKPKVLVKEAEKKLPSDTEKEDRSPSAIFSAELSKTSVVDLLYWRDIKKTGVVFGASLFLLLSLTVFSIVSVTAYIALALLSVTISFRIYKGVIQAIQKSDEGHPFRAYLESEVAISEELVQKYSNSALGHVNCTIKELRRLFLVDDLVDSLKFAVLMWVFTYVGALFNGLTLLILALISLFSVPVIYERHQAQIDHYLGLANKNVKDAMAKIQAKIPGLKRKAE

GTPase KRas [5] = molecular target: T4, GTPase KRas (Homo sapiens, UniProt P01116, G12C); assay: as §3, with “KRAS G12C mutant” for “VAT1”, “Cys12” for “Cys”, “by” for “by discovery”, “ABPP target occupancy” for “ABPP”, “UHPLC Q-SIM MS” for “nano LC-MS/MS”
Procedure, shortened: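 Target occupancy: H358 cells were treated 4 h with DMSO, 0.08, 0.4, 2 or 10 μM, each paired with DMSO controls, in duplicate. Lysates were labelled heavy (treated) or light (control) with thiol probe, combined, trypsinized and streptavidin-enriched. The LVVVGAC*GVGK peptide pair was measured by UHPLC Q-SIM, with AUC H/L as occupancy. Each point averaged four MS injections, and IC50 came from the concentration-response curve.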

GTPase KRas [6] = molecular target: T4, GTPase KRas; assay: as §3, with “KRAS G12C mutant” for “VAT1”, “Cys12” for “Cys”; procedure, shortened: as §4
[7] = system: GTPase KRas (Homo sapiens), P01116 [G12C]; assay: as above; procedure, shortened: as §4
[8] = molecular target: T5, Retinaldehyde dehydrogenase 3 (Homo sapiens) (UniProt P47895); assay: as §1, with “ALDH1A3” for “FABP5”, “Cys52” for “Cys67”; assay type: cell-based; details: time 6.0 hrs; procedure, shortened: as §2
T5 sequence (whole entry): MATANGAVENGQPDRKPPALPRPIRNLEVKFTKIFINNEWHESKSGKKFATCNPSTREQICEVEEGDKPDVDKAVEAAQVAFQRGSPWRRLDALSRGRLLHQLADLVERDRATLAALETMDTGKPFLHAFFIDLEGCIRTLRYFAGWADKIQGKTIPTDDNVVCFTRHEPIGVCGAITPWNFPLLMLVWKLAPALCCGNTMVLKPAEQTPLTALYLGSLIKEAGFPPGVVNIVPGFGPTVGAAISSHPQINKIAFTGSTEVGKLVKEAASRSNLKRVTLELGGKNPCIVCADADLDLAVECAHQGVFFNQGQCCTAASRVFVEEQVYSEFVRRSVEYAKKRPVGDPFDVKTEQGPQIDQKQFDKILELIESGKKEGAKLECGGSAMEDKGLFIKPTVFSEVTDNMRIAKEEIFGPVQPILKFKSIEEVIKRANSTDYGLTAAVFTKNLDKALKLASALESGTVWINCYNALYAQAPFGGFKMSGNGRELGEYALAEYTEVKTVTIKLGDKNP

Reticulon-4 = molecular target: T6, Reticulon-4 (Homo sapiens, UniProt Q9NQC3); assay: as §3, with “RTN4” for “VAT1”, “Cys1101” for “Cys”; procedure, shortened: as §4
T6 sequence (Q9NQC3 whole entry): T3 sequence (whole entry)

[9] = molecular target: T2, Synaptic vesicle membrane protein VAT-1 homolog; assay: as §3; procedure, shortened: as §4; remark: listed apart in the source
NCI-H358 = assay: Antiproliferative activity against human NCI-H358 cells harboring KRAS G12C mutant assessed as reduction in cell viability; assay type: functional, cell-based
[10] = molecular target: T7, Synaptic vesicle membrane protein VAT-1 homolog (Homo sapiens) (UniProt Q99536); assay: as §1, with “VAT1” for “FABP5”, “Cys86” for “Cys67”; assay type: cell-based; details: time 6.0 hrs; procedure, shortened: as §2
T7 sequence (whole entry): T2 sequence (Q99536 whole entry)

Ratio [1]: -1.3 | Ratio [2]: -0.3 | IC50 [3]: 4.54 µM | Ratio [4]: -0.4 | IC50 (GTPase KRas [5]): 1800 nM | IC50 (GTPase KRas [6]): 1590 nM | inhibition [7]: Dose-dependent effect | Ratio [8]: -1.1 | IC50 (Reticulon-4): 14.6 µM | IC50 [9]: 4.48 µM | IC50 (NCI-H358): 640 nM | Ratio [10]: -0.6
Compound: C=CC(=O)N1CCN(c2ncnc3c(F)c(-c4c(O)cccc4F)c(Cl)cc23)CC1
